From ChEMBL document CHEMBL4613267, “Novel Potent Muscarinic Receptor Antagonists: Investigation on the Nature of Lipophilic Substituents in the 5- and/or 6-Positions of the 1,4-Dioxane Nucleus” (J Med Chem, 2020)
Activity calls are given as the source filed them. The rule behind the calls is not given here.

How the values were obtained:
[1] = molecular target: T1, Muscarinic acetylcholine receptor M4 (Homo sapiens, UniProt P08173); experiment: Displacement of [3H]NMS from human recombinant muscarinic receptor M4 expressed in CHO-K1 cell membranes incubated for 2 hrs by scintillation counting method
T1 sequence (P08173 whole entry): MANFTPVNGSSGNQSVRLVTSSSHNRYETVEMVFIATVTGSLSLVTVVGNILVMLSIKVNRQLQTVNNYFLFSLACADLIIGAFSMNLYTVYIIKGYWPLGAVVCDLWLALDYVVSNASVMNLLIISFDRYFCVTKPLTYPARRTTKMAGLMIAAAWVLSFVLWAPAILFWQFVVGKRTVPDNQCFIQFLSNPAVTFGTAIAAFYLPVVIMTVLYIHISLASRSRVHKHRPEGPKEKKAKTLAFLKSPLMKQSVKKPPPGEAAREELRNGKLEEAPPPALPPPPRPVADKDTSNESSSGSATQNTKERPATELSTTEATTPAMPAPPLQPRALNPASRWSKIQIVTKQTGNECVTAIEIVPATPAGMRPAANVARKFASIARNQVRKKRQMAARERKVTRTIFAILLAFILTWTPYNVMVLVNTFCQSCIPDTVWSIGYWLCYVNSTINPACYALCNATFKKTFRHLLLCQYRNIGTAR
In short: (§1)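 CHO-K1 membranes stably expressing hM4 or hM5, at about 25–70 μg/mL protein, in 25 mM sodium phosphate with 5 mM MgCl2, pH 7.4. Competition with 0.2 nM [3H]NMS for 2 h at r.t.; nonspecific binding defined with 10 μM atropine. Filtration, then scintillation counting. IC50 from four-parameter logistic fit, converted to Ki. Mean ± S.E.M. of ≥3 experiments, each in duplicate.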

[2] = molecular target: T2, Muscarinic acetylcholine receptor M1 (Homo sapiens, UniProt P11229); experiment: Displacement of [3H]NMS from human recombinant muscarinic receptor M1 expressed in CHO-K1 cell membranes incubated for 2 hrs by scintillation counting method
T2 sequence (P11229 whole entry): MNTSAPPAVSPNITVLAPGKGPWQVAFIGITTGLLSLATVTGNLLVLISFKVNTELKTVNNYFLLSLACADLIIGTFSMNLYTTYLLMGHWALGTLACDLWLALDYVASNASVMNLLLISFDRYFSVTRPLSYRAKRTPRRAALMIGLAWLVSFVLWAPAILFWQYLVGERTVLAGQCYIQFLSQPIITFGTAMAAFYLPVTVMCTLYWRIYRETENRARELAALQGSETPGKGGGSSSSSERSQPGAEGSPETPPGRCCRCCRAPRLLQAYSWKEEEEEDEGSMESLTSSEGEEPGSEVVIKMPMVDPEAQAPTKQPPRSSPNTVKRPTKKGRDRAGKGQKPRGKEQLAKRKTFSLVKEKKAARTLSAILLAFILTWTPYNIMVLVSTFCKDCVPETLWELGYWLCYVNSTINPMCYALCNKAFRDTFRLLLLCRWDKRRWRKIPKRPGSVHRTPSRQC
In short: (§2)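 Membranes from CHO-K1 cells stably expressing each human subtype, homogenised in 25 mM sodium phosphate, 5 mM MgCl2, pH 7.4. About 25–70 μg/mL protein incubated with 0.2 nM [3H]NMS and test compound for 2 h at r.t. Nonspecific binding defined with 10 μM atropine. Filtration, then counting. Four-parameter logistic fit gave IC50, converted to Ki. Mean ± S.E.M. of ≥3 experiments in duplicate.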

[3] = molecular target: T3, Muscarinic acetylcholine receptor M5 (Homo sapiens, UniProt P08912); experiment: Displacement of [3H]NMS from human recombinant muscarinic receptor M5 expressed in CHO-K1 cell membranes incubated for 2 hrs by scintillation counting method; in short: as §1
T3 sequence (P08912 whole entry): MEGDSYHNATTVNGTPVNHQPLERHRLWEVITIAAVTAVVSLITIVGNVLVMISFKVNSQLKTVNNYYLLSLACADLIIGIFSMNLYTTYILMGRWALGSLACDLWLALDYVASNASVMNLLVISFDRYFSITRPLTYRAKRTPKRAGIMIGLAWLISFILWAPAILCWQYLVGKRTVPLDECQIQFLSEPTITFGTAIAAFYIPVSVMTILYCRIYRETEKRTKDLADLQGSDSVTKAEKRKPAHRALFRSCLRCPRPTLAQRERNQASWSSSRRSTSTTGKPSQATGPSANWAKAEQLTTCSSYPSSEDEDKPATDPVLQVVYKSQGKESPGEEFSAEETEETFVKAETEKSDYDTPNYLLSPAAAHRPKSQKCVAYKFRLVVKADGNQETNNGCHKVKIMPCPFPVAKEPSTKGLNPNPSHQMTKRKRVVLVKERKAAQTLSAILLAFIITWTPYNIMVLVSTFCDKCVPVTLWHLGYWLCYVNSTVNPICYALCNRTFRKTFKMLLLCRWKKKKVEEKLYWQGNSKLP

[4] = molecular target: Muscarinic acetylcholine receptor M3 (Homo sapiens, UniProt P20309); experiment: Displacement of [3H]NMS from human recombinant muscarinic receptor M3 expressed in CHO-K1 cell membranes incubated for 2 hrs by scintillation counting method; in short: as §2
Muscarinic acetylcholine receptor M3, sequence (P20309 whole entry): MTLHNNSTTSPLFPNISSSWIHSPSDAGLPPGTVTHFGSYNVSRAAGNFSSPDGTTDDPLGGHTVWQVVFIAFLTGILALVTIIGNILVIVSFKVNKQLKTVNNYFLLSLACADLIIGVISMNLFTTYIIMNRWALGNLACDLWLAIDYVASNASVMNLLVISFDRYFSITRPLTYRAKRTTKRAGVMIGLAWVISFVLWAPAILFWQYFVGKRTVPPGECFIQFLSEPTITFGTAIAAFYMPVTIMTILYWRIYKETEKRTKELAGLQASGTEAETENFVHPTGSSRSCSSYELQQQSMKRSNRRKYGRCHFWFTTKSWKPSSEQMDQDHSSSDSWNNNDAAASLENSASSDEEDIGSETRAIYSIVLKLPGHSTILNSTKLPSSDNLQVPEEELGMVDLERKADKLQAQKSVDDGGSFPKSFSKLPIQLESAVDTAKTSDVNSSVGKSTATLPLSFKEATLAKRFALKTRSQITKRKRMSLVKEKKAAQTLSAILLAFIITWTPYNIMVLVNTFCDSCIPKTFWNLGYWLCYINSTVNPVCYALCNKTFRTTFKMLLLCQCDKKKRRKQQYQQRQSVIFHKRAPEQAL

[5] = molecular target: T4, Muscarinic acetylcholine receptor M2 (Homo sapiens, UniProt P08172); experiment: Displacement of [3H]NMS from human recombinant muscarinic receptor M2 expressed in CHO-K1 cell membranes incubated for 2 hrs by scintillation counting method; in short: as §2
T4 sequence (P08172 whole entry): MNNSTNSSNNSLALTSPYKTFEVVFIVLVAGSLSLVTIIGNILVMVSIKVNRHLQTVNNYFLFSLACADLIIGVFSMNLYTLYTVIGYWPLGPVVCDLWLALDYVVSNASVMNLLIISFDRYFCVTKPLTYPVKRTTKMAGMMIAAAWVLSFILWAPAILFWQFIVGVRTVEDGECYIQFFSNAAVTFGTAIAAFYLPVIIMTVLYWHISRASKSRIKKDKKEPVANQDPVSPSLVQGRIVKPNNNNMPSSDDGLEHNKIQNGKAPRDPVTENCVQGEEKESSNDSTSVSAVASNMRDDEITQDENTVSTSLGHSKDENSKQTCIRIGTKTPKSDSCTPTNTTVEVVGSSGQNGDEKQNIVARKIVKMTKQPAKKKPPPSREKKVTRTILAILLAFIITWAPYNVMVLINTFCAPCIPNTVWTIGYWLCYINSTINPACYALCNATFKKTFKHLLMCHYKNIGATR

[6] = molecular target: T5, Muscarinic acetylcholine receptor (Mus musculus) (UniProt Q920H4+Q9ERZ4+P12657+P32211+Q9ERZ3); experiment: Activity at muscarinic receptor in BALB/c mouse MSC assessed as reduction in cell viability at 10^-4M incubated for 24 hrs by Cell-titer 96 aqueous one solution reagent based assay
In short: (§3)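 Bone-marrow MSCs from mouse, cultured for 2 weeks, then seeded at 5,000 cells/well in DMEM with 10% heat-inactivated FCS. Exposed to compound at 10–4 to 10–10 M for 24 h, with vehicle (DMSO) and untreated controls. Viability read by MTS reagent (2 h, 5% CO2) as absorbance at 490 nm. Mean ± SEM of four independent experiments.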

[7] = molecular target: T5, Muscarinic acetylcholine receptor (Mus musculus); settings: BALB/c, 10^-10M
[8] = molecular target: T5, Muscarinic acetylcholine receptor (Mus musculus); experiment: Activity at muscarinic receptor in BALB/c mouse MSC assessed as increase in cell viability at 10^-10M incubated for 24 hrs by Cell-titer 96 aqueous one solution reagent based assay; in short: as §3
[9] = molecular target: T5, Muscarinic acetylcholine receptor (Mus musculus); experiment: Antagonist activity at muscarinic receptor in BALB/c mouse MSC assessed as inhibition of carbachol-induced increase in cell viability at 10^-4 to 10^-10M incubated for 24 hrs by Cell-titer 96 aqueous one solution reagent based assay
In short: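 Mouse bone-marrow MSCs kept as adherent cultures, with medium changes, for 2 weeks, then plated at 5,000 cells/well in DMEM with 10% HIFCS. Antagonist (10–4 to 10–10 M) given for 1 h, medium replaced, then carbachol 10–10 M for 24 h. Viability read by MTS, 2 h incubation, absorbance 490 nm. Controls were vehicle (DMSO) and untreated cells. Four independent experiments, mean ± SEM.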

| Structure (SMILES) | Ki [1] [nM] | Ki [2] [nM] | Ki [3] [nM] | Ki [4] [nM] | Ki [5] [nM] | Activity [6] | inhibition [7] | Activity [8] | inhibition [9] |
| --- | --- | --- | --- | --- | --- | --- | --- | --- | --- |
| O=C(O[C@H]1C[C@H]2CC[C@@H](C1)[N+]21CCCC1)C(O)(c1ccccc1)c1ccccc1 [TROSPIUM CHLORIDE] | 1.45 | 3.47 | 6.03 | 1.02 | 1.15 | – | – | – | – |
| CN1[C@@H]2CC[C@H]1C[C@@H](OC(=O)C(CO)c1ccccc1)C2 (stereo partly specified) | – | – | – | – | – | Active | Active | Active | – |
| C[N+](C)(C)C[C@@H]1COC[C@](c2ccccc2)(C2CCCCC2)O1 (relative stereo) | – | – | – | – | – | Active | – | Active | Active |
